ChEMBL document CHEMBL1821664, “Sulfonamides as a new scaffold for hypoxia inducible factor pathway inhibitors” (Bioorg Med Chem Lett, 2011)
Active and inactive are the calls of the source. No cut-off for these calls is given here.

How the values were obtained:
[1] = target: T1, Hypoxia inducible factors; HIF-1-alpha, HIF-2-alpha (Homo sapiens, UniProt Q16665+Q99814); test: (§1) Inhibition of hypoxia-induced HIF1 activation in human LN229 cells expressing VEGF reporter gene assessed as VEGF expression at 10 uM preincubated for 1 hr under normoxia condition followed by 24 hrs incubation under hypoxia condition by luciferase reporter assay; type: cell-based
Outline: (§2)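 LN229 cells stably carrying a VEGF promoter-luciferase construct, pre-treated 1 h in normoxia with compound at 10 µM final, then 24 h in normoxia or hypoxia; luciferase measured in cell extracts; triplicate means ± SD.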

[2] = target: T1, Hypoxia inducible factors; HIF-1-alpha, HIF-2-alpha; test: Inhibition of hypoxia-induced HIF1 activation in human LN229 cells expressing HRE-AP reporter gene at 10 uM preincubated for 1 hr under normoxia condition followed by 24 hrs incubation under hypoxia condition by HRE-luciferase reporter assay relative to control; values are per cent of control
[3] = target: T1, Hypoxia inducible factors; HIF-1-alpha, HIF-2-alpha; test: Inhibition of hypoxia-induced HIF1 activation in human LN229 cells expressing VEGF reporter gene assessed as VEGF expression at 10 uM after 24 hrs incubation under hypoxia condition by luciferase reporter assay; type: cell-based; outline: as §2
[4] = target: T1, Hypoxia inducible factors; HIF-1-alpha, HIF-2-alpha; test: Inhibition of hypoxia-induced HIF1 activation in human LN229 cells expressing HRE-AP reporter gene at 5 uM preincubated for 1 hr under normoxia condition followed by 24 hrs incubation under hypoxia condition by HRE-luciferase reporter assay relative to control; values are per cent of control
[5] = target: T1, Hypoxia inducible factors; HIF-1-alpha, HIF-2-alpha; test: Inhibition of hypoxia-induced HIF1 activation in human LN229 cells expressing HRE-AP reporter gene at 2.5 uM preincubated for 1 hr under normoxia condition followed by 24 hrs incubation under hypoxia condition by HRE-luciferase reporter assay relative to control; values are per cent of control
[6] = target: T1, Hypoxia inducible factors; HIF-1-alpha, HIF-2-alpha; test: Inhibition of hypoxia-induced HIF1 activation in human LN229 cells expressing HRE-AP reporter gene preincubated for 1 hr under normoxia condition followed by 24 hrs incubation under hypoxia condition by HRE-luciferase reporter assay; type: cell-based
Outline: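 HRE-luciferase dose-response: cells pre-treated 1 h, then 24 h hypoxia; luciferase measured in cell extracts; each compound run 5–21 times on separate days, in triplicate. IC50 obtained from a four-parameter logistic fit using a nonlinear mixed-effects model.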

[7] = target: T1, Hypoxia inducible factors; HIF-1-alpha, HIF-2-alpha; test: Inhibition of HIF1alpha expression in human LN229 cells assessed as reduction of HIF-1alpha accumulation at 100 nM preincubated for 1 hr under normoxia condition followed by 24 hrs incubation under hypoxia condition by Western blotting; type: functional, cell-based; details: LN-229
[8] = target: T1, Hypoxia inducible factors; HIF-1-alpha, HIF-2-alpha; test: Inhibition of HIF1alpha expression in human LN229 cells assessed as reduction of HIF-1alpha accumulation at <10 uM preincubated for 1 hr under normoxia condition followed by 24 hrs incubation under hypoxia condition by Western blotting; type: functional, cell-based; details: LN-229
[9] = target: T1, Hypoxia inducible factors; HIF-1-alpha, HIF-2-alpha; test: as §1, with “HRE-AP” for “VEGF”, “HRE remaining activity” for “VEGF expression”, “alkaline phosphatase” for “luciferase”, “assay relative to control” for “assay”; type: cell-based
Outline: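 LN229-HRE-AP cells pre-treated 1 h with compound or vehicle (1% DMSO), then 24 h in 1% O2 hypoxia incubator; cells lysed and alkaline phosphatase activity measured. Hits were compounds reducing hypoxic AP induction >50%; single assay.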

[10] = target: T1, Hypoxia inducible factors; HIF-1-alpha, HIF-2-alpha; test: Inhibition of HIF1alpha expression in human LN229 cells assessed as reduction of HIF-1alpha accumulation at 20 uM preincubated for 1 hr under normoxia condition followed by 24 hrs incubation under hypoxia condition by Western blotting; type: functional, cell-based; details: LN-229
Outline: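 LN229 glioma cells were pre-treated for 1 h with compound at 20 µM final, then incubated under normoxia or hypoxia for 24 h. HIF-1α accumulation was read by Western blot, with HIF-1α and actin immunoblotted.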

Compound	inhibition [1]	residual activity [2]	inhibition [3]	residual activity [4]	residual activity [5]	IC50 [6]	inhibition [7]	inhibition [8]	Activity [9]	inhibition [10]
CC(C)C[C@H](NC(=O)[C@H](Cc1ccccc1)NC(=O)c1cnccn1)B(O)O							Active			
COc1ccc(S(=O)(=O)N(Cc2ccc3c(c2)C=CC(C)(C)O3)C2CCCCC2)c(OC)c1	Active	1%	inactive	5%	24%	1270 nM				
COc1ccc(S(=O)(=O)N(Cc2ccc3c(c2)C=CC(C)(C)O3)c2ccccc2)cc1OC	Active	1%	inactive	2%	18%	593 nM		inactive	28.9%	Active

Further lines, with some results ahead:

inhibition [1]	residual activity [2]	inhibition [3]	residual activity [4]	residual activity [5]	IC50 [6]	inhibition [7]	Compound	inhibition [8]	Activity [9]	inhibition [10]
Active	1%	inactive	6%	21%	672 nM		COc1ccc(S(=O)(=O)N(Cc2ccc3c(c2)C=CC(C)(C)O3)CC(C)C)cc1OC			
Active	1%	inactive	5%	23%	731 nM		CC(C)CN(Cc1ccc2c(c1)C=CC(C)(C)O2)S(=O)(=O)c1cc(Cl)ccc1Cl			
Active	1%	inactive	3%	13%	532 nM		CC(C)CN(Cc1ccc2c(c1)C=CC(C)(C)O2)S(=O)(=O)c1ccc([N+](=O)[O-])cc1			
Active	4%	inactive	4%	6%	656 nM		CC(C)CN(Cc1ccc2c(c1)C=CC(C)(C)O2)S(=O)(=O)c1cccc2ccccc12			
Active	1%	inactive	2%	15%	508 nM		CC1(C)C=Cc2cc(CN(Cc3ccccc3)S(=O)(=O)c3ccc(Br)cc3OC(F)(F)F)ccc2O1			
